Source: ChEMBL document CHEMBL4609997, “Synthesis and biological activities of amino acids functionalized α-GalCer analogues” (Bioorg Med Chem, 2020)
Calls of active or inactive are those of the source. No cut-off for these calls is given here.

What was measured:
Mus musculus [1] = experiment: Immunostimulatory activity in C57BL/6 mouse assessed as induction of Th1 cytokine-biased response by measuring IFN-gamma/IL-6 ratio at 100 ug/kg, ip measured after 24 hrs by ELISA; type: functional; conditions: in the assay text read “IFN-gamma/IL-4 ratio” for “IFN-gamma/IL-6 ratio”
Method in brief: (§1)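 Female C57BL/6 mice given glycolipid ip at 100 µg/kg (DMSO stock diluted in PBS). Serum IFN-γ and IL-4 measured by ELISA at several time points up to 24 h, 3 mice per group tested individually. Th1 bias expressed as IFN-γ/IL-4 ratio and as area-under-curve ratio of IFN-γ/IL-4 release.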

[2] = biological target: T1, Antigen-presenting glycoprotein CD1d (Mus musculus) (UniProt P11609+P11610); experiment: Binding affinity to CD1d in C57BL/6 mouse splenocytes assessed as iNKT cell stimulating activity by measuring induction of Th1-cytokine, IFN-gamma production incubated for 48 hrs by ELISA; type: cell-based
Method in brief: (§2)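 Spleens from female C57BL/6 mice passed through a 100 µM strainer, RBC-lysed (ammonium chloride/KHCO3/EDTA buffer, pH 7.2, 5 min, 4 °C), PBS-washed. Splenocytes at 1×10^5/well in RPMI 1640 with 10% FBS and 1% penicillin-streptomycin, exposed to glycolipid at three concentrations (0.01-1 µM) for 48 h at 37 °C. IFN-γ and IL-4 in supernatant measured by ELISA (pg/mL); α-GalCer positive control.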

[3] = biological target: T1, Antigen-presenting glycoprotein CD1d (Mus musculus); experiment: Binding affinity to CD1d in C57BL/6 mouse splenocytes assessed as iNKT cell stimulating activity by measuring induction of Th2-cytokine, IL-4 production incubated for 48 hrs by ELISA; type: cell-based; method in brief: as §2
[4] = biological target: T1, Antigen-presenting glycoprotein CD1d (Mus musculus); experiment: Binding affinity to CD1d in C57BL/6 mouse splenocytes assessed as iNKT-cell stimulating activity by measuring IFN-gamma/IL-4 ratio at 0.01 uM incubated for 48 hrs by ELISA; type: cell-based; conditions: in the assay text read “IFN-gamma/IL-4 ratio” for “IFN-gamma/IL-6 ratio”
Method in brief: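 Splenocytes prepared and cultured as for the cytokine assay (1×10^5/well, RPMI 1640 with 10% FBS, 48 h, 37 °C). IFN-γ and IL-4 determined by ELISA at 0.01 µM glycolipid and expressed as the relative proportion (IFN-γ/IL-4 ratio).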

[5] = biological target: T1, Antigen-presenting glycoprotein CD1d (Mus musculus); experiment: Binding affinity to CD1d in C57BL/6 mouse splenocytes assessed as iNKT cell stimulating activity by measuring maximal induction of Th2-cytokine, IL-4 production at 1 uM incubated for 48 hrs by ELISA; type: cell-based; method in brief: as §2
Splenocyte [6] = experiment: Cytotoxicity against C57BL/6 mouse splenocytes assessed as reduction in cell viability at 0.01 to 1 uM incubated for 48 hrs by MTT assay; type: cell-based
Method in brief: (§3)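 Female C57BL/6 splenocytes, strained and RBC-lysed, plated at 1×10^5/well in RPMI 1640 with 10% FBS and 1% penicillin-streptomycin, treated 48 h at 37 °C at 1, 0.1 and 0.01 µM. MTT (5 mg/mL) added for 4 h, formazan dissolved in DMSO, OD read at 570 nm. Viability given as % of medium-only control cells.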

[7] = biological target: T1, Antigen-presenting glycoprotein CD1d (Mus musculus); experiment: Binding affinity to CD1d in C57BL/6 mouse splenocytes assessed as iNKT cell stimulating activity by measuring maximal induction of Th1-cytokine, IFN-gamma production at 1 uM incubated for 48 hrs by ELISA; type: cell-based; method in brief: as §2
Mus musculus [8] = experiment: Immunostimulatory activity in C57BL/6 mouse assessed as IFN-gamma level in serum at 100 ug/kg, ip measured after 24 hrs by ELISA; type: functional
Method in brief: (§4)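 Female C57BL/6 mice, 7-8 weeks, 25-28 g, SPF housing. Glycolipid 1 mg/mL DMSO stock diluted in PBS, given ip at 100 µg/kg. Serum taken at several time points after injection and IFN-γ and IL-4 measured by ELISA; 3 mice per group, each serum tested individually.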

Splenocyte [9] = experiment: Induction of cell proliferation in C57BL/6 mouse splenocytes incubated for 48 hrs by MTT assay; type: functional, cell-based; method in brief: as §3
Mus musculus [10] = experiment: Immunostimulatory activity in C57BL/6 mouse assessed as increase in IL-4 level in serum at 100 ug/kg, ip measured after 3 hrs by ELISA; type: functional, organism-based; method in brief: as §4
Mus musculus [11] = experiment: Immunostimulatory activity in C57BL/6 mouse assessed as increase in IFN-gamma level in serum at 100 ug/kg, ip measured after 6 to 24 hrs by ELISA; type: functional, organism-based; method in brief: as §4
Splenocyte [12] = experiment: Induction of cell proliferation in C57BL/6 mouse splenocytes at 1 uM incubated for 48 hrs by MTT assay; type: functional, cell-based; method in brief: as §3
Mus musculus [13] = experiment: Immunostimulatory activity in C57BL/6 mouse assessed as induction of Th1 cytokine-biased response by measuring AUC ratio of IFN-gamma/IL-4 cytokine release at 100 ug/kg, ip measured after 24 hrs by ELISA; type: functional; method in brief: as §1
Mus musculus [14] = experiment: Immunostimulatory activity in C57BL/6 mouse assessed as increase in IL-4 level in serum at 100 ug/kg, ip measured after 6 hrs by ELISA; type: functional, organism-based; method in brief: as §4
Mus musculus [15] = experiment: Immunostimulatory activity in C57BL/6 mouse assessed as induction of Th1 cytokine-biased response by measuring IFN-gamma/IL-4 ratio at 100 ug/kg, ip measured after 24 hrs by ELISA

Row | Activity [2] | Activity [3] | Ratio [4] | Activity [5] | Activity [7] | SMILES | Ratio (Mus musculus [1]) | Activity (Splenocyte [6]) | Activity (Mus musculus [8]) | Activity (Splenocyte [9]) | Activity (Mus musculus [10]) | Activity (Mus musculus [11]) | Activity (Splenocyte [12]) | Ratio (Mus musculus [13]) | Activity (Mus musculus [14]) | Ratio (Mus musculus [15])
1 | Dose-dependent effect | Dose-dependent effect | 1.7 | Active | Active | CCCCCCCCCCCCCCCCCCCCCCCCCC(=O)N[C@@H](CO[C@H]1O[C@H](Cn2cc(C(=O)N[C@@H](CO)C(=O)OC)nn2)[C@H](O)[C@H](O)[C@H]1O)[C@H](O)[C@H](O)CCCCCCCCCCCCCC | 1.8 | Non-Toxic | 4755 pg/mL | Dose-dependent effect | Active | Active | Active | – | – | –
2 | Dose-dependent effect | Dose-dependent effect | 2.1 | Active | Active | CCCCCCCCCCCCCCCCCCCCCCCCCC(=O)N[C@@H](CO[C@H]1O[C@H](Cn2cc(C(=O)NCC(=O)OC)nn2)[C@H](O)[C@H](O)[C@H]1O)[C@H](O)[C@H](O)CCCCCCCCCCCCCC | – | Non-Toxic | Active | Dose-dependent effect | Active | Active | Active | – | – | –
3 | Dose-dependent effect | Dose-dependent effect | – | Active | Active | CCCCCCCCCCCCCCCCCCCCCCCCCC(=O)N[C@@H](CO[C@H]1O[C@H](CO)[C@H](O)[C@H](O)[C@H]1O)[C@H](O)[C@H](O)CCCCCCCCCCCCCC [RGI-7000] | 2.5 | – | 2925 pg/mL | – | Active | Active | – | 13.2 | – | –
4 | Dose-dependent effect | Dose-dependent effect | 4.9 | Active | Active | CCCCCCCCCCCCCCCCCCCCCCCCCC(=O)N[C@@H](CO[C@H]1O[C@H](Cn2cc(C(=O)N[C@@H](CCCCN)C(=O)OC)nn2)[C@H](O)[C@H](O)[C@H]1O)[C@H](O)[C@H](O)CCCCCCCCCCCCCC | – | Non-Toxic | 3886 pg/mL | Dose-dependent effect | – | – | Active | 23.6 | Active | 5.6
5 | Dose-dependent effect | Dose-dependent effect | 3.3 | Active | Active | CCCCCCCCCCCCCCCCCCCCCCCCCC(=O)N[C@@H](CO[C@H]1O[C@H](Cn2cc(C(=O)N[C@@H](Cc3ccccc3)C(=O)OC)nn2)[C@H](O)[C@H](O)[C@H]1O)[C@H](O)[C@H](O)CCCCCCCCCCCCCC | – | Non-Toxic | Active | Dose-dependent effect | Active | Active | Active | – | – | –
